High-throughput results deposited in PubChem BioAssay by Broad Institute.
Hits are enriched below; roughly 2.1% of the tested compounds scored in any of these assays.
PAX8 inh HTS – inhibitors of PAX8-driven TPO luciferase reporter, primary screen, RMG-I cells, single concentration. SteadyGlo, 24 h. inhibition, % at 12.6 µM. hit rate 1.2% among 360,000;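 active = mean replicate inhibition at least 60% with every replicate also reaching 60%; inconclusive = only one of the two criteria is met; inactive = mean below 60% and not all replicates reaching 60%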;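 also: luciferase light reporting Pax8 driven TPO promoter activity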
EWS-Fli block – EWS/Fli-driven NR0B1 reporter inhibitors, primary screen, A673 cells, NR0B1 luciferase, luminescence, MLPCN library. viability-normalised. inhibition, % at 12.6 µM. hit rate 0.67% among 350,000. AID 651661, 2012;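 active = mean inhibition of at least 50% after viability correction, with every replicate also passing that limit; inconclusive = mean reaches 50% but only one of two replicates passes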;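 also: firefly luciferase signal divided by Alamar Blue viability fluorescence both relative to DMSO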
Shn3 inh set2 – reduction of Shn3 3'UTR firefly luciferase signal, primary screen, Schnurri-3 inhibitor project, cell-based, Clone20 osteoblasts, set 2 | Clone20 osteoblast Shn3 3'UTR firefly luciferase, 24 h | inhibition, % at 12.5 µM | hit rate 0.52% among 360,000;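 active = mean inhibition of at least 75% with every replicate also reaching 75%; inconclusive = mean inhibition at least 75% but some replicate below; inactive = mean inhibition below 75%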
EBV LMP1 NFkB – EBV LMP1-driven NF-kappaB luciferase reporter inhibitors, primary screen, cell-based, luminescence, single point. hit rate 0.69% among 350,000. AID 504558, 2011. inhibition, % at 12.5 µM. LMP1-induced NF-kappaB luciferase reporter cells; in the data active = inhibition above about 41%; inconclusive = no clear call, values can overlap the other calls
FN deposit inh – inhibitors of fibronectin matrix deposition, primary screen, AH1F cells, Alexa488-fibronectin fluorescence, plate reader | AH1F fibroblasts, overnight | inhibition, % at 12.6 µM | hit rate 0.086% among 350,000 | AID 743247, 2014;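 active = mean inhibition across replicates of 30% or more, regardless of how many single replicates reach that level; inconclusive = mean under 30% yet at least half of replicates reach 30%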
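Schedule: 1 h cell adhesion before compound, then overnight fibronectin incubation; test system: AH1F fibroblast monolayer depositing Alexa488-labelled fibronectin into matrix; quantity: 10000 AH1F cells per well; probe or stimulus: fluorescent fibronectin at 24 nM final; signal: fluorescence, ex 485 nm, em 525 nm; evaluation: percent inhibition as loss of matrix-bound fibronectin fluorescence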
aSyn 5UTR inh – MLPCN primary screen, SNCA 5' untranslated region; alpha-synuclein 5'UTR reporter, inhibitor activity; inhibition, % (tested at 7.5 µM); hit rate 0.82% among 300,000; AID 1813, 2009; in the data active = inhibition above about 60%; inconclusive = no clear call, values can overlap the other calls;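 also: H4 neuroglioblastoma cells stably carrying SNCA 5'UTR luciferase fusion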
Hits are given with their value; - = inactive; ? = inconclusive; . = no result shown.

SMILES	PAX8 inh HTS	EWS-Fli block	Shn3 inh set2	EBV LMP1 NFkB	FN deposit inh	aSyn 5UTR inh
C[C@H](CO)N1C[C@H](C)[C@H](CN(C)Cc2ccc(Oc3ccccc3)cc2)Oc2ccc(NS(=O)(=O)c3ccc(F)cc3)cc2CC1=O	-	-	.	.	.	.
CCOC(=O)c1nnn(-c2ccc(OC)cc2)c1N	.	.	-	-	32	.
CCCNC(=O)C[C@H]1CC[C@H]2[C@@H](COC[C@@H](O)CN2Cc2ccccc2F)O1	-	-	.	.	-	.
CC(C)c1ccccc1-n1c(SCC(=O)N2CCc3ccccc3C2)nc2ccccc2c1=O	-	-	95.7	-	-	-
COc1ccc(S(=O)(=O)N2CCCCN3[C@H](CO)[C@H](c4ccc(C5=CCCC5)cc4)[C@H]3C2)cc1	-	-	.	.	.	.
CCOc1ccc(-c2nc(CSCC(=O)NC3CCN(Cc4ccccc4)CC3)c(C)o2)cc1	-	59	-	-	-	.
CN1C2CCC1/C(=C\c1ccc(F)cc1)C(=O)/C2=C/c1ccc(F)cc1	-	.	-	-	-	-
CC[C@H](C)Cc1cn([C@@H](CCCN=C(NC(=O)OC(C)(C)C)NC(=O)OC(C)(C)C)C(=O)NCCCCCCCCCCC(=O)N2CCN(C(=O)OC(C)(C)C)CC2)nn1	.	.	-	-	.	-
COc1cc(-c2cnc3c(NC=O)cc(-c4ccsc4)cn23)cc(OC)c1OC	.	56.0	-	.	-	.
CO[C@H]1CN(C)C(=O)c2cc(NC(C)=O)ccc2OC[C@H](C)N(C(=O)c2ccccc2F)C[C@@H]1C	.	-	.	.	-	.
Cc1ccc(Cl)cc1Nc1nc(-c2sc(NC(=O)c3ccco3)nc2C)cs1	86.2	-	-	-	-	-
CCOc1ccc2c(c1)OC(c1ccc(OC)cc1)(C(F)(F)F)NC2=O (stereo unspecified)	-	-	-	-	-	96
CC(C)[C@H](NC(=O)OC(C)(C)C)c1nnc(S(=O)(=O)Cc2c(F)cccc2Cl)o1	.	-	94.7	-	.	-
C[C@H]1CCCCO[C@@H](CN(C)Cc2ccc(C(F)(F)F)cc2)[C@@H](C)CN([C@@H](C)CO)C(=O)c2cc(NC(=O)NC3CCCCC3)ccc2O1	-	-	.	.	.	.
Cc1ccc(S(=O)(=O)N(C)C[C@@H]2OCCCC[C@@H](C)Oc3ccc(NS(=O)(=O)c4ccc(Cl)cc4)cc3C(=O)N([C@@H](C)CO)C[C@H]2C)cc1	67.9	-	.	.	-	.
C=CC[C@H](CC(=O)N(CCO)Cc1ccccc1)C(=O)N[C@H](COC(=O)[C@@H](CC=C)Cc1ccc(F)cc1)C(C)(C)C	-	-	-	-	-	.
O=C1C=CCCN1C(=O)/C=C/c1cccc(C(F)(F)F)c1	-	62.3	.	.	.	.
COc1cc(OC)c(C(=O)O/N=C(\N)c2ccccn2)cc1OC	-	-	-	-	-	-
CO[C@H]1CN(C)C(=O)c2ccc(NS(C)(=O)=O)cc2OC[C@H](C)N(Cc2cccnc2)C[C@@H]1C	.	-	.	.	-	.
C[C@@H]1CCCCO[C@@H](CN(C)C(=O)Nc2ccc(C(F)(F)F)cc2)[C@H](C)CN([C@@H](C)CO)C(=O)c2cc(NC(=O)Nc3ccc(C(F)(F)F)cc3)ccc2O1	77.4	-	.	.	-	.
CCOC(=O)C(=CNc1ccc2c(c1)CCN2C(C)=O)C(=O)OCC	-	-	-	49.3	-	-
